The values that follow come from ChEMBL document CHEMBL3822424, “Design and synthesis of 1H-pyrazolo[3,4-c]pyridine derivatives as a novel structural class of potent GPR119 agonists” (Bioorg Med Chem Lett, 2016).

The target of data set [1] is T1, Glucose-dependent insulinotropic receptor (Homo sapiens, UniProt Q8TDV5).
T1 sequence (Q8TDV5 whole entry): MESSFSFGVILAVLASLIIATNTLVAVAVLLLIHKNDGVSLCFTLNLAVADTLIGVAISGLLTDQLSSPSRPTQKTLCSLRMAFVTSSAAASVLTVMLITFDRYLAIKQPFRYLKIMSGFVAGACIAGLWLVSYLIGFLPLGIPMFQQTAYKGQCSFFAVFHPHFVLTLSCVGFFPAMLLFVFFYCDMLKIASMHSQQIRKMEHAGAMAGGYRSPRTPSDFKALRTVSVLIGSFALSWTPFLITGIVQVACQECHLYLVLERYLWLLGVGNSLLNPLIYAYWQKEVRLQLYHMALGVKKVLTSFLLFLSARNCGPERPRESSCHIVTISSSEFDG
The data set is described as follows: Agonist activity at human GPR119 expressed in Flp-In-T-Rex-HEK293 cells after 30 mins by cAMP accumulation assay. In kind it is functional, cell-based. Summed up:
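Flp-In-T-Rex-HEK293 cells overexpressing human GPR119, induced with tetracycline for 24 h, plated at 5000 cells/well in D-MEM assay buffer with 1 mM IBMX and 0.01% BSA. Cells exposed to compound for 30 min at 37 °C. cAMP read by HTRF kit (HiRange). Response = stimulated minus basal cAMP. EC50 = concentration giving 50% of maximal response.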
On the technique in general: Changes in cAMP serve as a functional read-out for many G protein-coupled receptors.

Data set [2] is described as follows: Drug metabolism in human liver microsomes after 15 mins. The format is ADME. The conditions noted are these: read-out: Drug metabolism. Summed up: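 Compound incubated 15 min with human liver microsomes at 1 mg protein/mL; result expressed as percent metabolized.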
On the technique in general: Liver microsomes are a subcellular fraction often used to study metabolism.

Data set [3] is described as follows: Thermodynamic solubility of the compound in phosphate buffer at pH 6.8. The format is physicochemical. The conditions noted are these: read-out: Therm_solubility. Summed up:
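Thermodynamic solubility measured in pH 6.8 phosphate buffer.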

Data set [4] can be described thus: Clearance in Sprague-Dawley rat at 3 mg/kg, iv. Conditions: in vivo. In kind it is ADME, organism-based.
Data set [5] can be described thus: Volume of distribution at steady state in Sprague-Dawley rat at 3 mg/kg, iv. The format is ADME, organism-based. Conditions: in vivo, read-out: Vdss.
The nature of data set [6]: Half life in Sprague-Dawley rat at 3 mg/kg, iv. The conditions noted are these: in vivo. The format is ADME, organism-based.
Data set [7] can be described thus: AUC (0 to infinity) in Sprague-Dawley rat at 10 mg/kg, po. The format is ADME, organism-based. Also on record: dose 10 mg/kg, time infinity, route oral. Conditions: in vivo.
A short description of data set [8]: Oral bioavailability in Sprague-Dawley rat at 10 mg/kg. Conditions: in vivo. The format is ADME, organism-based.
The nature of data set [9]: Permeability of the compound at pH 6.2 by PAMPA. The format is ADME. Conditions: read-out: permeability. For orientation: In PAMPA a lipid-coated filter parts donor from acceptor wells.

pEC50: −log10 of the molar value. In brackets after ≈: the same amount, converted by molar mass.

Broadly, the pEC50 is −log10 of the EC50, conventionally taken in molar units. As a reminder, the clearance is the rate of elimination divided by the concentration. One may read the half-life as the time needed for the level to fall by half in the phase considered. A lower half-life goes with rapid decline. In general, AUC(0-inf) refers to total exposure, with the tail of the curve extrapolated. By bioavailability is commonly meant dose-corrected exposure relative to a reference, in per cent.

`CC(C)OC(=O)N1CCC(n2ncc3cc(-c4cc(F)c(C(=O)NCCO)cc4F)ncc32)CC1` gave a negative-log EC50 (pEC50) in data set [1] of 7.04.

Turning to `CC(C)OC(=O)N1CCC(n2ncc3cc(-c4ccc(S(C)(=O)=O)nc4)ncc32)CC1`, the pEC50 in data set [1] was 6.71.

As to `CC(C)OC(=O)N1CCC(n2ncc3cc(-c4cc(F)c(C(N)=O)cc4F)ncc32)CC1`, the negative logarithm of the EC50 (pEC50) in [1] was 7.28. In data set [1], `CC(C)(C)OC(=O)N1CCC(n2ncc3cc(-c4ccc(S(C)(=O)=O)cc4)ccc32)CC1` gave a negative logarithm of the EC50 (pEC50) of 7.51. On to `CCc1cnc(N2CCC(n3ncc4cc(-c5ccc(S(C)(=O)=O)cc5)ncc43)CC2)nc1`, for which the pEC50 in data set [1] is 7.89. Further, the metabolised at 0.25 h in data set [2] amounted to 20.3%.

`CC(C)OC(=O)N1CCC(n2ncc3cc(Oc4cccc(S(C)(=O)=O)c4)ncc32)CC1`: the negative-log EC50 (pEC50) in data set [1] was 6.58. In data set [1], `CCc1cnc(N2CCC(n3ncc4cc(-c5cc(F)c(C(=O)NCCO)cc5F)ncc43)CC2)nc1` gave a negative logarithm of the EC50 (pEC50) of 7.82. For the same compound, the metabolised at 0.25 h in data set [2] is 35.8%. For the same compound, the solubility thermodynamic in data set [3] stood at 0.69 µg/mL (≈ 1.36 µM). As for `CC(C)CCN1CCC(n2ncc3cc(-c4ccc(S(C)(=O)=O)cc4)ncc32)CC1`, in [1], the negative logarithm of the EC50 (pEC50) is 6.66. The same measure, in the same setting: the same measure for `CC(C)(C)OC(=O)N1CCC(n2nnc3cc(-c4ccc(S(C)(=O)=O)cc4)ccc32)CC1`: 7.20; for `CC(C)OC(=O)N1CCC(n2ncc3cc(-c4cc(F)c(C(=O)N(C)C)cc4F)ncc32)CC1`: 7.34. In data set [1], `CC(C)OC(=O)N1CCC(n2ncc3cc(-c4ccc(S(C)(=O)=O)cc4F)ncc32)CC1` had a pEC50 of 7.57.

The compound `CC(C)(C)OC(=O)N1CCC(n2ncc3cc(-c4ccc(S(C)(=O)=O)cc4)ncc32)CC1` showed a negative-log EC50 (pEC50) in [1] of 7.70.

In data set [1], `CC(C)OC(=O)N1CCC(n2ncc3cc(-c4ccc(C(N)=O)cc4F)ncc32)CC1` gave a negative-log EC50 (pEC50) of 7.01. Consider `CC(C)COC(=O)N1CCC(n2ncc3cc(-c4ccc(S(C)(=O)=O)cc4)ncc32)CC1`, for which the pEC50 in data set [1] was 7.96. In data set [2], the metabolised at 0.25 h amounted to 79.8%. For the compound `CCCNC(=O)c1cc(F)c(-c2cc3cnn(C4CCN(C(=O)OC(C)C)CC4)c3cn2)cc1F`, in data set [1], the negative logarithm of the EC50 (pEC50) is 7.85.

`CC(C)OC(=O)N1CCC(n2ncc3cc(Oc4ccc(S(C)(=O)=O)cc4)ncc32)CC1` gave a negative-log EC50 (pEC50) in data set [1] of 6.75. As for `CC(C)(OC(=O)N1CCC(n2ncc3cc(-c4ccc(S(C)(=O)=O)cc4F)ncc32)CC1)C(F)F`, the pEC50 in data set [1] is 8.00. Further, in [2], the metabolised at 0.25 h was found to be 2.1%. Further, the solubility thermodynamic in data set [3] is below 0.06 µg/mL. `CC(C)OC(=O)N1CCC(n2ncc3cc(-c4ccc(S(C)(=O)=O)cc4)ncc32)CC1` showed a pEC50 in data set [1] of 7.38. In addition, the metabolised at 0.25 h in data set [2] was determined as 24.1%. For the same compound, the solubility thermodynamic in data set [3] stood at 0.67 µg/mL (≈ 1.51 µM). Compound `CC(C)(OC(=O)N1CCC(n2ncc3cc(-c4ccc(S(C)(=O)=O)cc4)ncc32)CC1)C(F)F` gave a pEC50 in data set [1] of 7.64. Besides, in data set [2], the metabolised at 0.25 h turned out to be 3.9%. In turn, `Cc1ccc(N2CCC(n3ncc4cc(-c5ccc(S(C)(=O)=O)cc5)ncc43)CC2)nc1` showed a negative logarithm of the EC50 (pEC50) in [1] of 7.52. Moreover, the metabolised at 0.25 h in [2] was 44.1%. As to `CCc1cnc(N2CCC(n3ncc4cc(-c5ccc(S(C)(=O)=O)cc5F)ncc43)CC2)nc1`, the negative-log EC50 (pEC50) in data set [1] is 8.40. Besides, the metabolised at 0.25 h in data set [2] is 14.3%. Besides, the solubility thermodynamic in [3] came to 0.34 µg/mL (≈ 0.707 µM). The compound also gave a clearance in data set [4] of 12.7 mL/min/kg. Also, the Vd in [5] came out at 0.537 L/kg. Moreover, in data set [6], the half-life was 37 min. The same compound gave an AUC(0-inf) in [7] of 1930 ng·h/mL. The compound further displayed a bioavailability in [8] of 12.6%. In addition, the Papp in data set [9] is 112 ×10⁻⁶ cm/s. Take `CCNC(=O)c1cc(F)c(-c2cc3cnn(C4CCN(C(=O)OC(C)C)CC4)c3cn2)cc1F`: the negative-log EC50 (pEC50) in data set [1] was 8.00.
